In ChEMBL document CHEMBL4732138, “Evaluation of the Structure-Activity Relationship of Microtubule-Targeting 1,2,4-Triazolo[1,5-a]pyrimidines Identifies New Candidates for Neurodegenerative Tauopathies” (J Med Chem, 2021) one finds fold change (FC), logD and Activity data, which are given here for 24 compounds.

In series [1] the target is T1, Tubulin (Homo sapiens) (UniProt P68371+Q9H4B7+P0DPH7+P68366+Q13509+Q71U36+P04350+Q3ZCM7+P07437+P68363+Q9BQE3+Q6PEY2+Q13885+Q9BVA1+Q9BUF5). In words: Stabilization of microtubules in human QBI293 cells assessed as fold change in alpha tubulin levels at 1 uM after 4 hrs by ELISA relative to DMSO. Format: cell-based. Summed up: (§1)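 QBI293 cells were grown in DMEM with 10% FBS, 2 mM L-glutamine and penicillin/streptomycin, then plated at 6 × 10^5 cells/well and left overnight. Medium was replaced with fresh medium holding vehicle (DMSO) or compound, and cells were incubated 4 h. Whole-cell extract supernatants were protein-normalized by BCA assay. AcTub and α-tubulin were quantified by ELISA against standard curves. Values are fold-change over DMSO, analysed by one-way ANOVA.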
(An ELISA detects its analyte on a solid surface through an enzyme-linked reagent.)

The target in series [2] is T1, Tubulin (Homo sapiens). In words: Stabilization of microtubules in human QBI293 cells assessed as fold change in acetylated tubulin levels at 1 uM after 4 hrs by ELISA relative to cevipabulin. Format: cell-based.
Series [3] can be described thus: n-octanol-water distribution coefficient, log D of the compound at pH 7.4 by shake flask method. Format: physicochemical. Put shortly: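 Distribution coefficient between n-octanol and water at pH 7.4, measured by shake-flask method.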
The target of series [4] is T1, Tubulin (Homo sapiens). Kind of series: Stabilization of microtubules in human QBI293 cells assessed as fold change in acetylated tubulin levels at 10 uM after 4 hrs by ELISA relative to cevipabulin. Format: cell-based.
The target in series [5] is T1, Tubulin (Homo sapiens). In words: Stabilization of microtubules in human QBI293 cells assessed as fold change in alpha tubulin levels at 10 uM after 4 hrs by ELISA relative to DMSO. It counts as cell-based. Put shortly: as §1
Series [6] addresses T1, Tubulin (Homo sapiens). In words: Stabilization of microtubules in human QBI293 cells assessed as fold change in acetylated tubulin levels at 1 uM after 4 hrs by ELISA relative to DMSO. Format: cell-based. Summed up:
as §1

Series [7] deals with T1, Tubulin (Homo sapiens). In words: Stabilization of microtubules in human QBI293 cells assessed as fold change in acetylated tubulin levels at 10 uM after 4 hrs by ELISA relative to DMSO. Format: cell-based. Put shortly: as §1
Series [8] deals with T1, Tubulin (Homo sapiens). In words: Stabilization of microtubules in human QBI293 cells assessed as increase in acetylated tubulin levels after 4 hrs by ELISA. It counts as cell-based. Summed up:
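QBI293 cells are grown in DMEM with 10% FBS, 2 mM L-glutamine and penicillin/streptomycin, plated at 6 × 10^5 cells/well and incubated overnight. […] Acetyl- and total α-tubulin in whole-cell extract supernatants are measured by ELISA against standard curves, with protein by BCA. Values are fold-change over DMSO; AcTub is also given relative to 100 nM cevipabulin positive control. Significance is by one-way ANOVA.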

Setting [9] is: n-octanol/water, read-out: logD.

A word on the logD: it is lipophilicity at a set pH, counting ionised and neutral species. Turning to `C[C@@H](Nc1c(-c2ccc(C#N)cc2F)c(Cl)nc2ncnn12)C(C)(C)C`, the fold change (FC) on Tubulin (Homo sapiens) [1] worked out at 0.86; on Tubulin (Homo sapiens) [2], 0.71; at Tubulin (Homo sapiens) [4], 1.24; at Tubulin (Homo sapiens) [5] it was 0.93; on Tubulin (Homo sapiens) [6], 4.41; on Tubulin (Homo sapiens) [7], 7.67. Also, the logD in series [3] (setting [9]) worked out at 2.86.

As to `CC(C)[C@@H](C)Nc1c(-c2c(F)cccc2F)c(Cl)nc2ncnn12`, the fold change (FC) was determined as 1 at Tubulin (Homo sapiens) [1]; 0.96 at Tubulin (Homo sapiens) [2]; 1.07 at Tubulin (Homo sapiens) [4]; 0.96 on Tubulin (Homo sapiens) [5]; 4.36 on Tubulin (Homo sapiens) [6]; 4.88 at Tubulin (Homo sapiens) [7]. Besides, in series [3] (setting [9]), the logD stood at 3.16.

With `C[C@@H](Nc1c(-c2c(F)cc(F)cc2F)c(Cl)nc2ncnn12)C(F)(F)F`, the fold change (FC) amounted to 1.23 at Tubulin (Homo sapiens) [1]; 0.24 at Tubulin (Homo sapiens) [2]; 0.43 on Tubulin (Homo sapiens) [4]; 1.47 at Tubulin (Homo sapiens) [5]; 1.39 at Tubulin (Homo sapiens) [6]; 2.47 on Tubulin (Homo sapiens) [7]. In addition, at Tubulin (Homo sapiens) [8], the Activity result was “Dose-dependent effect”.

As to `CC(C)CNc1c(-c2c(F)cc(F)cc2F)c(Cl)nc2ncnn12`, the fold change (FC) at Tubulin (Homo sapiens) [1] came to 1.3; on Tubulin (Homo sapiens) [2], 0.38; at Tubulin (Homo sapiens) [4], 0.53; on Tubulin (Homo sapiens) [5] it was 0.99; on Tubulin (Homo sapiens) [6], 1.63; on Tubulin (Homo sapiens) [7], 2.28. Further, the Activity result at Tubulin (Homo sapiens) [8] is “Dose-dependent effect”.

Take `C[C@H](Nc1c(-c2ccc(F)cc2)c(Cl)nc2ncnn12)C(F)(F)F`: the fold change (FC) at Tubulin (Homo sapiens) [1] stood at 1.04; at Tubulin (Homo sapiens) [2], 0.07; at Tubulin (Homo sapiens) [4] it was 0.16; at Tubulin (Homo sapiens) [5], 1.13; at Tubulin (Homo sapiens) [6] it was 1.05; at Tubulin (Homo sapiens) [7], 2.41. Further, the Activity entry on Tubulin (Homo sapiens) [8] is “Dose-dependent effect”.

In the case of `C[C@H](Nc1c(-c2ccccc2)c(Cl)nc2ncnn12)C(F)(F)F`, the fold change (FC) at Tubulin (Homo sapiens) [1] came to 1.09; on Tubulin (Homo sapiens) [2], 0.12; on Tubulin (Homo sapiens) [4], 0.3; at Tubulin (Homo sapiens) [5], 1.03; on Tubulin (Homo sapiens) [6], 1.11; on Tubulin (Homo sapiens) [7] it was 2.07. Besides, the Activity entry on Tubulin (Homo sapiens) [8] was “Dose-dependent effect”.

As for `C[C@H](Nc1c(-c2ccc(F)cc2F)c(Cl)nc2ncnn12)C(F)(F)F`, the fold change (FC) at Tubulin (Homo sapiens) [1] was found to be 0.99; at Tubulin (Homo sapiens) [2], 0.13; on Tubulin (Homo sapiens) [4], 0.27; on Tubulin (Homo sapiens) [5] it was 0.86; at Tubulin (Homo sapiens) [6] it was 1.54; at Tubulin (Homo sapiens) [7], 3.19. Also, the Activity result at Tubulin (Homo sapiens) [8] was “Dose-dependent effect”.

As to `Fc1cc(F)c(-c2c(Cl)nc3ncnn3c2N2CCC2)c(F)c1`, the fold change (FC) at Tubulin (Homo sapiens) [1] came out at 0.96; on Tubulin (Homo sapiens) [2] it was 0.26; on Tubulin (Homo sapiens) [4], 0.32; on Tubulin (Homo sapiens) [5] it was 1.17; at Tubulin (Homo sapiens) [6], 0.98; at Tubulin (Homo sapiens) [7], 1.22. The Activity entry on Tubulin (Homo sapiens) [8] is “Dose-dependent effect”.

With `CC(C)[C@@H](C)Nc1c(-c2ccc(C#N)cc2F)c(Cl)nc2ncnn12` (stereo in doubt; 67), the logD in series [3] (setting [9]) was 2.9.

Turning to `Fc1cc(F)c(-c2c(Cl)nc3ncnn3c2NCc2ccccc2)c(F)c1`, the fold change (FC) amounted to 1 at Tubulin (Homo sapiens) [1]; 0.16 on Tubulin (Homo sapiens) [2]; 0.22 on Tubulin (Homo sapiens) [4]; 1.06 on Tubulin (Homo sapiens) [5]; 1.05 at Tubulin (Homo sapiens) [6]; 1.49 at Tubulin (Homo sapiens) [7]. Moreover, the Activity result on Tubulin (Homo sapiens) [8] is “Dose-dependent effect”.

In the case of `C[C@H](Nc1c(-c2ccccc2F)c(Cl)nc2ncnn12)C(F)(F)F`, the fold change (FC) on Tubulin (Homo sapiens) [1] was 1.09; on Tubulin (Homo sapiens) [2], 0.13; on Tubulin (Homo sapiens) [4] it was 0.26; at Tubulin (Homo sapiens) [5], 1.05; at Tubulin (Homo sapiens) [6], 1.73; at Tubulin (Homo sapiens) [7] it was 3.56. At Tubulin (Homo sapiens) [8], the Activity entry is “Dose-dependent effect”.

With `N#Cc1ccc(-c2c(Cl)nc3ncnn3c2N2CCCCCC2)c(F)c1`, the fold change (FC) at Tubulin (Homo sapiens) [1] stood at 1.04; at Tubulin (Homo sapiens) [2], 0.55; at Tubulin (Homo sapiens) [4], 0.97; at Tubulin (Homo sapiens) [5], 0.99; on Tubulin (Homo sapiens) [6], 7.17; at Tubulin (Homo sapiens) [7], 12.6. For the same compound, the log distribution coefficient (logD) in series [3] (setting [9]) amounted to 3.15.

As for `CC(C)[C@@H](C)Nc1c(-c2ccc(C#N)cc2F)c(Cl)nc2ncnn12` (stereo in doubt; 68), the logD in series [3] (octanol/water) is on record as 2.67.

For the compound `CC(C)[C@@H](C)Nc1c(-c2ccccc2F)c(Cl)nc2ncnn12`, the fold change (FC) at Tubulin (Homo sapiens) [1] worked out at 1; at Tubulin (Homo sapiens) [2], 0.2; at Tubulin (Homo sapiens) [4], 0.43; on Tubulin (Homo sapiens) [5], 1.04; at Tubulin (Homo sapiens) [6], 0.95; at Tubulin (Homo sapiens) [7], 2.1. Further, the logD in series [3] (setting [9]) turned out to be 2.95.

With `Fc1cc(F)c(-c2c(Cl)nc3ncnn3c2N2CCCCC2)c(F)c1`, the fold change (FC) at Tubulin (Homo sapiens) [1] turned out to be 1.23; at Tubulin (Homo sapiens) [2], 0.13; at Tubulin (Homo sapiens) [4] it was 0.33; on Tubulin (Homo sapiens) [5] it was 1.2; on Tubulin (Homo sapiens) [6], 2.21; at Tubulin (Homo sapiens) [7] it was 5.84. For the same compound, on Tubulin (Homo sapiens) [8], the Activity result is “Dose-dependent effect”.

With `C[C@H](Nc1c(-c2cc(F)cc(F)c2)c(Cl)nc2ncnn12)C(F)(F)F`, the fold change (FC) turned out to be 1.12 at Tubulin (Homo sapiens) [1]; 0.12 at Tubulin (Homo sapiens) [2]; 0.3 at Tubulin (Homo sapiens) [4]; 1.12 on Tubulin (Homo sapiens) [5]; 1.52 at Tubulin (Homo sapiens) [6]; 3.97 at Tubulin (Homo sapiens) [7]. Also, the Activity entry on Tubulin (Homo sapiens) [8] is “Dose-dependent effect”.

`C[C@H](Nc1c(-c2c(F)cc([N+](=O)[O-])cc2F)c(Cl)nc2ncnn12)C(F)(F)F`: the fold change (FC) was 0.96 at Tubulin (Homo sapiens) [1]; 0.6 on Tubulin (Homo sapiens) [2]; 1.23 on Tubulin (Homo sapiens) [4]; 0.94 at Tubulin (Homo sapiens) [5]; 3.24 at Tubulin (Homo sapiens) [6]; 6.65 at Tubulin (Homo sapiens) [7]. Moreover, the Activity entry at Tubulin (Homo sapiens) [8] was “Dose-dependent effect”.

Consider `Fc1cc(F)c(-c2c(Cl)nc3ncnn3c2N2CCCC2)c(F)c1`, for which the fold change (FC) is 1.12 on Tubulin (Homo sapiens) [1]; 0.07 at Tubulin (Homo sapiens) [2]; 0.16 at Tubulin (Homo sapiens) [4]; 1.18 at Tubulin (Homo sapiens) [5]; 1.14 on Tubulin (Homo sapiens) [6]; 2.74 on Tubulin (Homo sapiens) [7]. Also, the Activity entry at Tubulin (Homo sapiens) [8] is “Dose-dependent effect”.

As for `CC(Nc1c(-c2c(F)cc(F)cc2F)c(Cl)nc2ncnn12)C(F)F` (stereo unspecified), the fold change (FC) was determined as 1.19 at Tubulin (Homo sapiens) [1]; 0.3 on Tubulin (Homo sapiens) [2]; 0.35 on Tubulin (Homo sapiens) [4]; 1.17 on Tubulin (Homo sapiens) [5]; 1.28 on Tubulin (Homo sapiens) [6]; 1.82 on Tubulin (Homo sapiens) [7]. On Tubulin (Homo sapiens) [8], the Activity result is “Dose-dependent effect”.

For `C[C@H](Nc1c(-c2cc(F)ccc2F)c(Cl)nc2ncnn12)C(F)(F)F`, the fold change (FC) was 1.05 at Tubulin (Homo sapiens) [1]; 0.07 on Tubulin (Homo sapiens) [2]; 0.22 at Tubulin (Homo sapiens) [4]; 0.9 at Tubulin (Homo sapiens) [5]; 1.4 on Tubulin (Homo sapiens) [6]; 4.1 on Tubulin (Homo sapiens) [7]. The Activity entry at Tubulin (Homo sapiens) [8] was “Dose-dependent effect”.

`Fc1cc(F)c(-c2c(Cl)nc3ncnn3c2NC2CCCCC2)c(F)c1`: the fold change (FC) at Tubulin (Homo sapiens) [1] turned out to be 1.07; on Tubulin (Homo sapiens) [2], 0.07; on Tubulin (Homo sapiens) [4], 0.23; at Tubulin (Homo sapiens) [5], 0.99; on Tubulin (Homo sapiens) [6], 1.13; at Tubulin (Homo sapiens) [7], 3.51. On Tubulin (Homo sapiens) [8], the Activity entry is “Dose-dependent effect”.

Consider `Fc1cc(F)c(-c2c(Cl)nc3ncnn3c2N2CCCCCCC2)c(F)c1`, for which the fold change (FC) on Tubulin (Homo sapiens) [1] stood at 1.01; on Tubulin (Homo sapiens) [2] it was 0.36; on Tubulin (Homo sapiens) [4], 0.7; on Tubulin (Homo sapiens) [5], 1.28; at Tubulin (Homo sapiens) [6], 3.7; at Tubulin (Homo sapiens) [7] it was 7.16. Further, the Activity entry at Tubulin (Homo sapiens) [8] is “Dose-dependent effect”.

As to `C[C@H](Nc1c(-c2ccc(F)c(F)c2F)c(Cl)nc2ncnn12)C(F)(F)F`, the fold change (FC) was 1.11 at Tubulin (Homo sapiens) [1]; 0.12 at Tubulin (Homo sapiens) [2]; 0.34 on Tubulin (Homo sapiens) [4]; 0.88 at Tubulin (Homo sapiens) [5]; 1.5 at Tubulin (Homo sapiens) [6]; 4.28 at Tubulin (Homo sapiens) [7]. In addition, the Activity entry on Tubulin (Homo sapiens) [8] was “Dose-dependent effect”.

For the compound `C[C@H](Nc1c(-c2ccc(F)c(F)c2)c(Cl)nc2ncnn12)C(F)(F)F`, the fold change (FC) on Tubulin (Homo sapiens) [1] is 1.01; at Tubulin (Homo sapiens) [2] it was 0.05; on Tubulin (Homo sapiens) [4] it was 0.12; on Tubulin (Homo sapiens) [5] it was 1.13; on Tubulin (Homo sapiens) [6], 1.85; at Tubulin (Homo sapiens) [7] it was 4.76. The Activity result at Tubulin (Homo sapiens) [8] is “Dose-dependent effect”.
